Screens from PubChem.
Only some compounds are listed: those with a hit (about 3.7% of all), similar ones and a draw of the others.
WT yeast gro inh – growth inhibition of WT strain, primary screen, mitochondrial fusion inhibitor project, WT and mutant strains, chemical genetic; mitochondrial fusion phenotypic screen; inhibition, % at 10 µM; actives 2.1% (n = 190,000); AID 1362, 2008; in the data active = inhibition above about 58%; tested in S. cerevisiae
eIF4E 4G PPI – eIF4E–eIF4G protein interaction inhibitors, primary screen, biochemical, uHTS, TR-FRET, eIF4GI fragment | inhibition, % at 21.7 µM | Eukaryotic translation initiation factor 4E (Mus musculus) + Eukaryotic translation … | AID 782, 2007 | actives 0.37% (n = 220,000) | TR-FRET eIF4E-eIF4GI(517-606) binding, 2 h;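 note: 0% = full FRET control wells and 100% = background wells lacking eIF4GI fragment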
NCF1 inh – p47phox/p22phox peptide binding inhibitors, primary screen, biochemical, uHTS, NADPH oxidase regulatory subunit. fluorescence polarization, 2 h. inhibition, % at 24.7 µM. actives 0.53% (n = 220,000);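 note: 0% = p47phox with labelled peptide and 100% = labelled peptide alone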
RBBP9 inhibitor – human RBBP9 inhibitors, primary screen, biochemical, fluorescence polarization, FP-Rh probe, HTS. actives 0.2% (n = 220,000). inhibition, % at 7.94 µM. recombinant RBBP9. Serine hydrolase RBBP9 (Homo sapiens), O75884;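 active = inhibition above the campaign mean of all tested compounds plus 3 SD, cut at about 14% in these data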;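 note: plate controls were DMSO wells with RBBP9 for no effect and wells lacking RBBP9 protein for full effect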
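Assay system: recombinant human RBBP9; Reagent: Serine-hydrolase probe FP-Rh, 375 nM pre-mixing; Doses: 7.94 µM single dose, 0.794% DMSO; Incubation: 30 min then 45 min, 25 °C; Detection: fluorescence polarization (mP), excitation 525 nm, emission 598 nm; Evaluation: percent inhibition from mP, scaled between DMSO and no-protein wells.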
EBV gp42 inh – Epstein-Barr virus gp42 inhibitors, primary screen, biochemical, uHTS, fluorescence polarization; Glycoprotein 42 (Epstein-Barr virus (strain AG876)), Q1HVG2; Fluorescence polarization binding assay, mP read-out; inhibition, % (tested at 21.74 µM); actives 0.42% (n = 220,000); in the data active = inhibition above about 50%
14-3-3 Bad PPI – inhibitors of 14-3-3 zeta/Bad binding, primary screen, biochemical, TR-FRET, bovine 14-3-3 zeta; actives 0.71% (n = 220,000); inhibition, % at 21.7 µM; AID 781, 2007; TR-FRET 14-3-3zeta/Dy647-pBad peptide displacement, 1 h; 14-3-3 protein zeta/delta (Bos taurus), P63103;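 active = inhibition above about 70%, limit read from the data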;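 note: 0% = full 14-3-3 plus peptide FRET controls and 100% = background without 14-3-3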
* hit, by the source's call; x = not tested or not shown; [ ] = dose if it differs, or a comment.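 Rule for the calls, unless noted: active = inhibition above about 30% (limit read from the data); inactive = the rest.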

SMILES | WT yeast gro inh | eIF4E 4G PPI | NCF1 inh | RBBP9 inhibitor | EBV gp42 inh | 14-3-3 Bad PPI
CCOC(=O)c1ccc(Oc2nc(NC(C)(C)C)nc(N(C)C)n2)cc1 | 65.3* | -0.1 | -4.3 | 0.8 | -8.7 | -6.6
C/C(=N\Nc1ccc(F)cc1F)c1ccc(Br)s1 | -2.0 | 0.0 | -3.7 | -2.5 | -12.8 | -5.8
CC(C)(C)NC(=O)NC(=O)CN1CCN(c2cccc(Cl)c2)CC1 | x | 85.3* | -22.5 | -5.2 | -11.8 | -3.4
CCNc1nc(NCC)nc(SCCOc2ccc(C)cc2)n1 | 87.7* | -0.5 | 5.2 | 3.5 | 15.1 | -1.9
Cc1ccc(Cl)cc1NC(=S)N(Cc1cccs1)C1CCCC1 | 22.1 | 0.5 | 7.4 | -3.5 | 3.8 | -9.9
FC(F)(F)c1cnc(COc2cc(Cl)cc(Cl)c2)c(Cl)c1 | x | 0.9 | -2.6 | -3.9 | -8.2 | -1.9
c1ccc(-c2oc3ncnc(NCCCn4ccnc4)c3c2-c2ccccc2)cc1 | 72.5* | 2.8 | -7.8 | -8.8 | 6.6 | -3.9
Cc1nc(=O)c(-c2ccccc2)c(C)n1CCCO | 8.3 | -2.6 | -9.3 | -5.8 | -7.0 | 90.0*
O=C(C1CCCCC1)N(Cc1nc2sc3c(c2c(=O)[nH]1)CCCC3)Cc1cccs1 | 58.6* | -1.7 | -18.2 | -7.9 | -13.3 | 0.8
CCCc1ccc(C(=O)NNc2cccc(C)c2)cc1 | x | -0.7 | 3.6 | 2.8 | -12.1 | -4.5
O=C(COc1cc(Cl)c(Cl)cc1Cl)N1CCN(c2ccccn2)CC1 | 2.0 | -1.5 | -6.8 | -10.2 | 5.2 | 3.5
COC(=O)N1CCN(c2ccc(OC)cc2)CC1 | -7.6 | 3.3 | 3.2 | 1.4 | -14.0 | 8.9
CC1CC(C)CN(CC(=O)Nc2ccc3c(c2)OCCO3)C1 (stereo not drawn) | 4.8 | 1.6 | 31.8* | -1.5 | 2.6 | 61.3
CC(C)CN1C(=O)c2ccc(C(=O)Nc3ccncc3)cc2C1=O | -7.1 | -7.5 | -10.2 | -4.6 | -4.3 | -6.6
CC1CCCC(NCC(=O)Nc2ccc(C(N)=O)cc2)C1C (stereo not drawn) | -13.5 | -1.5 | -10.8 | -5.3 | -7.2 | -6.0
CCN1CCN(Cc2ccc(NC(=O)c3cc(NC(=O)c4cncc(-c5ccc(C#N)cc5)c4)cc(OC)c3)cc2C(F)(F)F)CC1 | x | -110.1 | 68.8* | x | -138.4 | -58.2
COc1ccc(Sc2nc(-c3ccccn3)ncc2OC)cc1 | 63.0 | -3.4 | -0.7 | -1.5 | -1.3 | -14.2
CN(C)CC(C)(C)CNS(=O)(=O)c1ccc(Cl)s1 | -2.5 | 0.2 | -1.1 | 12.1 | -3.8 | -1.0
CCOC(=O)C1=NN(c2ccccc2)C2(S1)SC(C(C)=O)=C(C)N2c1ccccc1 (stereo not drawn) | 71.5* | -0.6 | -15.2 | 2.5 | 8.7 | -1.6
O=C(Cn1c2[n+](c3ccc(C(F)(F)F)cc31)CCCCC2)Nc1ccccc1 | -1.4 | 34.0*[fluorescence artefact?] | 3.2 | 1.9 | -73.8 | 4.4
C/C(=C\C(=S)Nc1ccccc1)Nc1ccc2ccccc2c1 | 61.6* | 5.2 | -14.4 | -2.5 | -15.1 | -8.2
Cc1cc(OCC(=O)Nc2ccncc2)c(C)cc1Br | 59.8* | 1.2 | -2.7 | -6.5 | -10.0 | -3.1
C=CCN1CC(c2nc3ccccc3n2CCOc2ccccc2)CC1=O (stereo not drawn) | -20.3 | 5.9 | -4.4 | 0.1 | 58.1* | 5.3
O=C(NC(=S)NCCC1=CCCCC1)c1ccc(Br)o1 | 75.9* | -9.5 | -9.8 | -5.7 | -15.3 | -9.1
Cc1cc(NC(=O)CCCn2ccc([N+](=O)[O-])n2)n(Cc2ccc(F)cc2)n1 | 9.3 | 3.4 | -13.1 | -8.7 | -2.2 | -3.3
SMILES | WT yeast gro inh | eIF4E 4G PPI | NCF1 inh | RBBP9 inhibitor | EBV gp42 inh | 14-3-3 Bad PPI
O=C(NC1CC1)C1=C[C@@H](C2CC2)C[C@@H](OCc2ccc(CO)cc2)O1 | x | 33.7* | -11.3 | x | -8.3 | 1.4
CCOC(=O)C1=C(C)OC(N)=C(C#N)C1c1cc2c(cc1Br)OCO2 (stereo not drawn) | -10.1 | 6.7 | -5.4 | -5.0 | -4.9 | 0.1
COc1ccc(Cl)cc1C(=O)C1CCCN(Cc2cnc(N3CCOCC3)s2)C1 (stereo not drawn) | 7.6 | 3.7 | 47.1* | -5.3 | -8.1 | 3.2
NNc1ccc2c(C(F)(F)F)cc(C(F)(F)F)nc2n1 | -8.9 | 0.4 | -3.2 | -3.7 | -10.6 | -22.3
CC(=O)Nc1ccc2c(c1)OCCO2 | 5.1 | x | x | -4.1 | x | x
COc1ccccc1C(=O)NNC(=S)NC(=O)c1ccco1 | 87.2* | 3.1 | -5.3 | -1.4 | -1.7 | -2.2
COc1ccc(NC(=O)N2CCC(CO)(CC3CCCCO3)CC2)c(OC)c1 (stereo not drawn) | x | -4.0 | 2.8 | -10.2 | 7.2 | -1.8
O=C(NCc1ccco1)C12CC3CC(CC(C3)C1)C2 | -24.6 | -0.6 | 0.6 | -10.3 | -21.5 | -6.3
Cn1c2ccccc2c(=O)c2c(=O)n(C3CCCCCC3)c(C3CCCCC3)nc21 | 33.0 | 12.5 | 45.0* | 1.7 | 8.2 | 86.5*
CC(C)c1ccc(Nc2nc(NCc3ccco3)nc(N3CCOCC3)n2)cc1 | 58.3* | -3.4 | -12.6 | -10.7 | -0.7 | 0.1
NC(N)=N/N=C/c1ccc(OCc2ccccc2)cc1 | 19.4 | 6.3 | -17.1 | 8.5 | -7.7 | -15.4
CCOC(=O)c1cc2ccc3ccccc3c2s1 | 59.8* | 2.4 | -4.2 | 1.8 | -13.1 | 3.2
CC(=O)Nc1nc(C)c(CCCOc2ccc([N+](=O)[O-])cc2)c(=O)[nH]1 | x | 0.7 | 0.4 | -7.3 | -8.5 | -3.6
CCC(CC)NC(=O)Nc1ccc(C)cc1 | x | -0.7 | -0.9 | -0.4 | -19.0 | -7.2
COc1ccc(-n2c(SCC(=O)N3CCc4ccccc43)nnc2-c2c[nH]c3ccccc23)cc1 | 15.8 | 8.9 | 51.5* | -6.1 | -4.6 | 78.1*
CS(=O)(=O)N(Cc1cc2ccccc2[nH]c1=O)C1CCCCC1 | 93.9* | 8.6 | -6.4 | -4.2 | -19.8 | 4.8
Nc1nnc(CC(=O)N/N=C/c2ccc(-c3ccc(Cl)cc3Cl)o2)s1 | x | -16.7 | -1.7 | 0.2 | 6.2 | 49.1
CS(=O)(=O)c1[nH]nc(-c2ccccc2Cl)c1C#N | x | 0.4 | -7.9 | 1.7 | -26.6 | 9.0
O=C(Nc1ccc(Br)c(C(F)(F)F)c1)c1ccccc1 | 66.1* | 4.0 | -10.9 | -10.0 | 12.1 | -12.6
